Experiments:
[1] = target: Kappa-type opioid receptor (Cavia porcellus, UniProt P41144); test: Displacement of [3H]U69593 from guinea pig kappa opioid receptor by liquid scintillation counting
How it was run: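 Receptor membrane suspension incubated with 3 nM [3H]U69,593 as the tritiated competitor. Unlabeled U50,488 served as the kappa standard: it generated a standard curve on every plate and defined nonspecific binding. IC50 values came from dose-response testing.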

[2] = target: Delta-type opioid receptor (Rattus norvegicus, UniProt P33533); test: Displacement of [3H]DSLET from delta opioid receptor in rat brain by liquid scintillation counting; assay type: tissue-based
[3] = target: Mu-type opioid receptor (Rattus norvegicus, UniProt P33535); test: Displacement of [3H]DAMGO from mu opioid receptor in rat brain by liquid scintillation counting; assay type: tissue-based
Sequence of Mu-type opioid receptor (P33535 whole entry): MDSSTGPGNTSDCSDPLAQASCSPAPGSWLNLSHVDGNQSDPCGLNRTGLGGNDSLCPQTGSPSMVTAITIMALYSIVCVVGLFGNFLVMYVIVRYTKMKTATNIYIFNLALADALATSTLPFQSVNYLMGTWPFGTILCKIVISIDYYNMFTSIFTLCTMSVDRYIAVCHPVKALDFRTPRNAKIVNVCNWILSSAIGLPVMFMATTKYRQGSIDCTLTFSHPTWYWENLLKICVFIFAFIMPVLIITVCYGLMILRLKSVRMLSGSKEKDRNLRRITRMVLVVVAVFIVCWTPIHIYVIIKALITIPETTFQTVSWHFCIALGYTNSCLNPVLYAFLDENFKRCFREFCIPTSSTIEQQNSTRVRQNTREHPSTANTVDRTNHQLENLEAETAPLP

Sequence of Delta-type opioid receptor (P33533 whole entry): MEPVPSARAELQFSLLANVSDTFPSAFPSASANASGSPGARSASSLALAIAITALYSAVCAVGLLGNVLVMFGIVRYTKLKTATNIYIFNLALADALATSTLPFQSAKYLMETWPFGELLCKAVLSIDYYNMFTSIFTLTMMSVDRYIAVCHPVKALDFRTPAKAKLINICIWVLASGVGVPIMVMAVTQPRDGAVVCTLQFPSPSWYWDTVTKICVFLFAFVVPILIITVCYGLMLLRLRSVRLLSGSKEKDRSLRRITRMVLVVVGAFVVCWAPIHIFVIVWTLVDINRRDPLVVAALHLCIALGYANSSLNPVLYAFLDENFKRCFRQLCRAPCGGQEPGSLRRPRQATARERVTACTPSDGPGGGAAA
Sequence of Kappa-type opioid receptor (P41144 whole entry): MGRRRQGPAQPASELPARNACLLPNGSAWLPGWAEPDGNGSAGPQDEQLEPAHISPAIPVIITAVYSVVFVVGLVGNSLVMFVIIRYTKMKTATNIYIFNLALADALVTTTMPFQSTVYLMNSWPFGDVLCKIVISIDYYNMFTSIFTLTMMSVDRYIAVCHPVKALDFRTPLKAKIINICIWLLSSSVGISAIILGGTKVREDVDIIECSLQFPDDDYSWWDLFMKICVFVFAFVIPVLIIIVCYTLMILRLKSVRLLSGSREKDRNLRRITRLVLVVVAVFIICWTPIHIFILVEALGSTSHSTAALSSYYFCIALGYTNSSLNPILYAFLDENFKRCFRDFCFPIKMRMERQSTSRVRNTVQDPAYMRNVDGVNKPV

| SMILES | IC50 [1] [nM] | IC50 [2] [nM] | IC50 [3] [nM] |
| --- | --- | --- | --- |
| CNC[C@H](Cc1ccc(O)cc1)NC[C@H](Cc1ccc(O)cc1)NCC1CCC(C)CC1 (stereo partly specified) | 102 | > 10000 | 313 |
| CNC[C@@H](Cc1ccc(O)cc1)N1CCN(CCc2cccc(C)c2)[C@@H](C(C)C)C1 | > 1000 | > 10000 | > 1000 |
| CCC[C@H](CNC)NC[C@@H](CCC)NCC1CCCCCC1 | > 1000 | > 10000 | > 1000 |
| CC(C)[C@@H]1CN([C@@H](CNCc2ccccc2)C(C)C)CCN1CCC1CC2CCC1C2 (stereo partly specified) | > 1000 | > 10000 | > 1000 |
| CC(C)(C)CCN1CCN([C@@H](CNCc2ccccc2)Cc2ccc(O)cc2)C[C@@H]1Cc1ccc(O)cc1 | 387 | 4550 | > 1000 |
| CCC[C@H](CNC)NC[C@H](Cc1ccc(O)cc1)NCC1CCC(C)CC1 (stereo partly specified) | 1750 | > 10000 | 225 |
| CNC[C@@H](Cc1ccc(O)cc1)N1CCN(CC2CCCCCC2)CC1 | 223 | > 10000 | 90 |
| CNC[C@H](Cc1ccc(O)cc1)NC[C@H](Cc1ccc(O)cc1)NCCC1CCCC1 | 186 | 2880 | 170 |
| CCC[C@H](CNC)NC[C@@H](CCC)NCCC1CCCC1 | 102 | > 10000 | > 1000 |
| CNC[C@@H](Cc1ccc(O)cc1)N1CCN(CCCC(C)C)CC1 | > 1000 | > 10000 | 471 |
| CNC[C@H](Cc1ccc(O)cc1)N1CCN(CCc2cccc(C)c2)[C@@H](C(C)C)C1 | > 1000 | > 10000 | 206 |
| CCC[C@H](CNC)NC[C@@H](CCC)NCCC1CC2CCC1C2 (stereo partly specified) | > 1000 | > 10000 | > 1000 |
| CNC[C@H](Cc1ccc(O)cc1)NC[C@H](Cc1ccc(O)cc1)NCCC1CC2CCC1C2 (stereo partly specified) | 452 | > 10000 | 270 |
| CCC[C@H](CNC)NC[C@@H](CCC)NCC1CCC(C)CC1 (stereo partly specified) | > 1000 | > 10000 | > 1000 |
| CNC[C@@H](Cc1ccc(O)cc1)N1CCN(CC2CCCCCC2)[C@@H](C(C)C)C1 | > 1000 | > 10000 | > 1000 |
| CC(C)[C@H](CNCc1ccccc1)N1CCN(CCC2CC3CCC2C3)[C@@H](Cc2ccccc2)C1 (stereo partly specified) | > 1000 | > 10000 | > 1000 |
| CCC[C@H](CN[C@H](CNC)Cc1ccc(O)cc1)NCCC12CC3CC(CC(C3)C1)C2 | 37 | > 10000 | 530 |
| CC(C)[C@@H]1CN([C@@H](CNCc2ccccc2)C(C)C)CCN1CCc1ccccc1 | > 1000 | > 10000 | > 1000 |
| CNC[C@@H](Cc1ccc(O)cc1)N1CCN(CCC2CC3CCC2C3)[C@H](C(C)C)C1 (stereo partly specified) | 230 | > 10000 | 336 |
| CNC[C@@H](Cc1ccc(O)cc1)N1CCN(CCC2CC3CCC2C3)CC1 (stereo partly specified) | 476 | > 10000 | 92 |
| CNC[C@H](Cc1ccc(O)cc1)N1CCN(CCC2CC3CCC2C3)CC1 (stereo partly specified) | 373 | 1960 | 167 |

| SMILES | IC50 [1] [nM] | IC50 [2] [nM] | IC50 [3] [nM] |
| --- | --- | --- | --- |
| CCCC[C@H](CNCc1ccccc1)N1CCN(CC(C)C)[C@H](Cc2ccc(O)cc2)C1 | 102 | > 10000 | > 1000 |
| CCC[C@H](CN[C@H](CNC)Cc1ccc(O)cc1)NCCC1CCCC1 | 97 | > 10000 | 648 |
| CNC[C@@H](Cc1ccc(O)cc1)N1CCN(CCC2CC3CCC2C3)[C@@H](C(C)C)C1 (stereo partly specified) | > 1000 | > 10000 | > 1000 |
| CCC[C@H](CN[C@H](CNC)Cc1ccc(O)cc1)NCCC1CC2CCC1C2 (stereo partly specified) | 17 | 2100 | 174 |
| CNC[C@H](Cc1ccc(O)cc1)N1CCN(CC2CCCCCC2)CC1 | 93 | > 10000 | 152 |
| CCC[C@H](CN[C@H](CNC)Cc1ccc(O)cc1)NCC1CCC(C)CC1 (stereo partly specified) | 14 | > 10000 | > 1000 |
| CC[C@H](C)[C@@H](CNC)N1CCN(CCC2CC3CCC2C3)[C@H](C(C)C)C1 (stereo partly specified) | > 1000 | > 10000 | > 1000 |
| CC[C@H](C)[C@@H](CNC)N1CCN(CCCC2CCCCC2)[C@H](C(C)C)C1 | 58 | > 10000 | > 1000 |
| CC(C)CCN1CCN([C@@H](CNCc2ccccc2)C(C)C)C[C@H]1C(C)C | > 1000 | > 10000 | > 1000 |
| CNC[C@H](Cc1ccc(O)cc1)NC[C@H](Cc1ccc(O)cc1)NCC1CCCCCC1 | 22 | > 10000 | 54 |
| CC(C)[C@H](CNCc1ccccc1)N1CCN(CCC2CCCC2)[C@@H](Cc2ccccc2)C1 | > 1000 | > 10000 | > 1000 |
| CCC[C@H](CNC)NC[C@@H](CCC)NCCC12CC3CC(CC(C3)C1)C2 | > 1000 | > 10000 | > 1000 |
| CCC(C)[C@@H](CNC)N1CCN(CCC23CC4CC(CC(C4)C2)C3)[C@H](C(C)C)C1 (stereo partly specified) | 119 | > 10000 | > 1000 |
| CCC[C@H](CNC)NC[C@H](Cc1ccc(O)cc1)NCCC1CCCC1 | 766 | > 10000 | 240 |
| CC(C)[C@@H]1CN([C@@H](CNCc2ccccc2)C(C)C)CCN1CCC1CCCC1 | > 1000 | > 10000 | > 1000 |
| CCC[C@H](CNC)NC[C@H](Cc1ccc(O)cc1)NCCC1CC2CCC1C2 (stereo partly specified) | 333 | > 10000 | 178 |
| CCCC[C@H](CNCc1ccccc1)N1CCN(CC2CCCCCC2)[C@H](Cc2ccc(O)cc2)C1 | 161 | > 10000 | > 1000 |
| CNC[C@H](Cc1ccc(O)cc1)N1CCN(CCC2CC3CCC2C3)[C@@H](C(C)C)C1 (stereo partly specified) | 374 | > 10000 | 223 |
| CNC[C@@H](Cc1ccc(O)cc1)N1CCN(CCCC2CCCCC2)[C@H](C(C)C)C1 | 654 | > 10000 | 920 |
| CCC[C@H](CNC)NC[C@H](Cc1ccc(O)cc1)NCC1CCCCCC1 | 439 | > 10000 | 107 |
| CNC[C@@H](Cc1ccc(O)cc1)N1CCN(CCCC(C)C)[C@@H](C(C)C)C1 | > 1000 | > 10000 | > 1000 |
